Screening results (PubChem)
MT1-MMP act inh = blocks activation of human MT1-MMP. P50281. AID 651647. 0.061% of 360,000 active. HT1080 RFP-PRO-GFP cells, GFP/RFP ratio fluorescence, overnight; percent of plate control window, DMSO zero. GFP/RFP ratio change, % at 20 µM;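 active = GFP/RFP ratio change of at least 30% with cell ATP level not reduced by more than half and red fluorescence within 50% of control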
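Compound: 20 µM single dose, 1% DMSO / System: HT1080 RFP-PRO-GFP cells / Controls: DMSO and RFP-L50D-GFP cell wells / Read-out basis: GFP/RFP fluorescence ratio / Schedule: overnight compound exposure at 37 °C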
DAGLB inhibitor = diacylglycerol lipase beta (human) inhibition. Q8NCG7. HEK293T DAGLB membrane lysate, EnzChek fluorogenic substrate. inhibition, % at 5.17 µM. 0.059% of 340,000 active; in the data active = inhibition above about 34%;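 note: 0% = enzyme with vehicle and 100% = wells lacking enzyme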
TMEM16A act = mouse TMEM16A channel activation, primary screen | Q8BHY3 | HEK293 TMEM16A/YFP-H148Q/I152L, iodide quench fluorescence; stronger effect = lower value | B-score at 10 µM | 0.3% of 340,000 active | AID 623877;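 active = fluorescence-ratio B-score plate-corrected deviation score at least 3 library SD below zero, with starting fluorescence score within 5 deviations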;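 note: channel opened by trigger with iodide after compound preincubation; score built on the fluorescence ratio of max minus min over baseline; more negative score means more quench and so TMEM16A activation or potentiation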
TMEM16A inh = blocks the mouse calcium-activated chloride channel TMEM16A | HEK293 TMEM16A/YFP iodide influx fluorescence, ionomycin | Q8BHY3 | 1.2% of 310,000 active | normalized B-score (activity score, 25-100; higher = stronger inhibition) at 10 µM;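 active = ratio plate-corrected score three or more library SD toward inhibition, starting fluorescence score within five deviations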;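 note: score derived from kinetic fluorescence span divided by baseline fluorescence per well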
DAGLB confirm = DAGLB (human) inhibition, confirmation screen; shares compounds with DAGLB inhibitor; HEK293T DAGLB membrane lysate, EnzChek fluorogenic substrate; inhibition, % at 5.17 µM; 73% of 190 active; AID 504445;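 active = mean inhibition over triplicate wells above a set limit taken from the primary lipase screen, cut at about 34% in these data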;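 note: 0% = DAGLB with DMSO and 100% = wells lacking DAGLB enzyme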
* hit, by the source's call; i = inactive; nt = no result shown. This is a sample that favours compounds with a hit; in the whole collection about 1.3% have one here.

SMILES	MT1-MMP act inh	DAGLB inhibitor	TMEM16A act	TMEM16A inh	DAGLB confirm
CC(=O)C1CCC2C3CCC4=CC(=O)CCC4(C)C3(F)C(O)CC12C (stereo not given)	1	-1	i	nt	nt
C/C(=N\Nc1ccc(S(N)(=O)=O)cc1[N+](=O)[O-])c1ccc2c(c1)OCO2	6	37*	i	nt	42*
COC(=O)c1ccccc1NCc1cc(=O)oc2cc(O)c(O)cc12	-1	48*	i	i	34*
CCCn1nc([N+](=O)[O-])c(C(C#N)c2nc3ccccc3s2)c(Cl)c1=O (stereo not given)	21	67*	i	100*	nt
O=C1C(NS(=O)(=O)c2cccs2)=C(N2CCN(c3cccc(Cl)c3)CC2)C(=O)c2ccccc21	6	41*	i	i	42*
Brc1cccc(-c2nc3c4ccccc4ccn3c2Cc2ccsc2)c1	1	nt	nt	nt	nt
Nc1nc(-c2ccccc2)c(N=Nc2cccnc2)s1	19	51*	i	i	50*
CCN(c1ccc(OC)cc1)S(=O)(=O)N1CCCC(C(=O)NCc2ccc(OC(C)C)cc2)C1 (stereo not given)	-5	-4	nt	nt	nt
Brc1ccc(N/N=C(/N=Nc2nn[nH]n2)c2ccccc2)cc1	18	46*	i	i	78*
Cc1ccccc1C(=O)NNC(=S)NC(=O)c1ccc(Cl)cc1Cl	8	6	i	100*	nt
Cc1ccc(-n2c(O)c(/C=N/Nc3ccc(S(=O)(=O)N4CCOCC4)cc3[N+](=O)[O-])c3ccccc3c2=O)c(C)c1	-8	35*	i	100*	46*
CC(C)NC(=O)C1(C)CN(S(C)(=O)=O)CC(=O)N1Cc1ccco1 (stereo not given)	1	nt	nt	nt	nt
Cc1cc(C)c(Nc2cc(S(=O)(=O)O)c(N)c3c2C(=O)c2ccccc2C3=O)c(C)c1	23	80*	i	i	86*
O=C(NC(C(=O)N/N=C/c1cccc2ccccc12)c1n[nH]c(=O)c2ccccc12)c1ccccc1 (stereo not given)	3	39*	i	i	40*
COc1cc(/C=N/Nc2ccccc2[N+](=O)[O-])cc(OC)c1O	12	39*	i	i	49*
COc1ccc(OC)c(NC(=O)CSc2nnc(CNC(=O)c3ccccc3F)o2)c1	-1	36*	i	i	-6
CN(C)c1ccc(/C=C/c2ccc3c4ccccc4ccc3[n+]2-c2ccccc2)cc1	57	35*	i	nt	61*
Cc1ccc(NC(=O)C2CCN(S(=O)(=O)c3ccc4c(c3)NC(=O)C(C)S4)CC2)cc1Cl (stereo not given)	0	3	i	i	nt
Cc1cc(N=Nc2ccccc2)c(NCC(O)C(O)C(O)CO)cc1C (stereo not given)	22	45*	i	i	43*
COc1ccc(-c2nc3ccc(C)cn3c2CC2CCCCC2)cc1OC	-2	nt	nt	nt	nt
COc1ccc(CNC(=O)C2CCCN2C(=O)Nc2cccc(Cl)c2)cc1 (stereo not given)	-2	-2	nt	nt	nt
O=[N+]([O-])c1cc(-c2ccccc2)cc([N+](=O)[O-])c1O	13	43*	i	nt	53*
CCOC(=O)C1(C)CCN1C(=O)c1ccco1 (stereo not given)	-2	nt	nt	nt	nt
COc1ccccc1/C=N\Nc1ccccc1[N+](=O)[O-]	9	35*	i	i	37*
O=C(COc1cccc2ccccc12)N/N=C/c1ccccc1OCc1ccc(C(=O)O)cc1	5	1	i	100*	nt
SMILES	MT1-MMP act inh	DAGLB inhibitor	TMEM16A act	TMEM16A inh	DAGLB confirm
N#CCCn1cc(C(=O)CN2C(=O)C(=O)N(C3CCCC3)C2=O)c2ccccc21	0	0	i	nt	nt
CCCOc1ccc(C(=O)NNC(=S)NC(=O)c2cc(-c3ccc(Cl)cc3)nc3ccccc23)cc1	-6	39*	i	i	90*
CCOc1cc(/C=C2\N=C(SCC)SC2=O)cc([N+](=O)[O-])c1OC(C)=O	-2	50*	i	100*	37*
O=[N+]([O-])c1ccc(Cl)c(/C=N/n2c(COc3ccccc3)n[nH]c2=S)c1	15	-1	i	i	nt
c1ccc(COc2ccc(-c3sc(Nc4ccccc4)n[n+]3-c3ccccc3)cc2)cc1	nt	nt	nt	i	nt
Cc1cc(C(=O)NNC(=O)c2ccc(Cl)cc2)c2ccccc2n1	1	-3	i	nt	nt
Cc1ccc(-c2nc(CS(=O)(=O)CC(=O)N3CCCCCC3)c(C)o2)cc1	6	0	i	i	nt
Cc1ccc(C)c(S(=O)(=O)N2CCN(C(=O)c3ccnn3C)CC2)c1	-4	2	i	i	nt
O=C(Nc1ccc2c(c1)OCO2)c1csc([C@H]2C[C@H](O)[C@@H](CO)O2)n1	2	nt	nt	nt	nt
COc1cc(/C=N/N=C(N)N)ccc1OCc1ccccc1Cl	-4	2	i	100*	nt
